We go through 6 compounds from PMC11393732 (RSC Medicinal Chemistry, 2024).

For series [1], the target named is KDM3B (Homo sapiens, UniProt Q7LBC6). Nature of the series: Western blot KDM3B degradation in SW480 cells. Format: cell-based. Conditions: SW480 cells, 16 hours. The method, boiled down:
(§1)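 SW480 cells exposed to test compound for 16 h, then total lysates protein-normalised and run on SDS-PAGE. Semi-dry transfer to PVDF, 1 h block in 5% milk. Primary antibody overnight at 4 °C in 1% milk, secondary 1 h at RT, TBST washes, α-tubulin as loading control. Rescue arms co-treated with MLN4924 (1 μM) or pomalidomide (100 μM). Test compound at 0.1 μM for the KDM3A blot and 1 μM for the KDM3B blot.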
A general note: Immunoblotting shows a protein as a band on a membrane.

The target in series [2] is T1, KDM3A (Homo sapiens, UniProt Q9Y4C1).
T1 sequence (Q9Y4C1 1-1321): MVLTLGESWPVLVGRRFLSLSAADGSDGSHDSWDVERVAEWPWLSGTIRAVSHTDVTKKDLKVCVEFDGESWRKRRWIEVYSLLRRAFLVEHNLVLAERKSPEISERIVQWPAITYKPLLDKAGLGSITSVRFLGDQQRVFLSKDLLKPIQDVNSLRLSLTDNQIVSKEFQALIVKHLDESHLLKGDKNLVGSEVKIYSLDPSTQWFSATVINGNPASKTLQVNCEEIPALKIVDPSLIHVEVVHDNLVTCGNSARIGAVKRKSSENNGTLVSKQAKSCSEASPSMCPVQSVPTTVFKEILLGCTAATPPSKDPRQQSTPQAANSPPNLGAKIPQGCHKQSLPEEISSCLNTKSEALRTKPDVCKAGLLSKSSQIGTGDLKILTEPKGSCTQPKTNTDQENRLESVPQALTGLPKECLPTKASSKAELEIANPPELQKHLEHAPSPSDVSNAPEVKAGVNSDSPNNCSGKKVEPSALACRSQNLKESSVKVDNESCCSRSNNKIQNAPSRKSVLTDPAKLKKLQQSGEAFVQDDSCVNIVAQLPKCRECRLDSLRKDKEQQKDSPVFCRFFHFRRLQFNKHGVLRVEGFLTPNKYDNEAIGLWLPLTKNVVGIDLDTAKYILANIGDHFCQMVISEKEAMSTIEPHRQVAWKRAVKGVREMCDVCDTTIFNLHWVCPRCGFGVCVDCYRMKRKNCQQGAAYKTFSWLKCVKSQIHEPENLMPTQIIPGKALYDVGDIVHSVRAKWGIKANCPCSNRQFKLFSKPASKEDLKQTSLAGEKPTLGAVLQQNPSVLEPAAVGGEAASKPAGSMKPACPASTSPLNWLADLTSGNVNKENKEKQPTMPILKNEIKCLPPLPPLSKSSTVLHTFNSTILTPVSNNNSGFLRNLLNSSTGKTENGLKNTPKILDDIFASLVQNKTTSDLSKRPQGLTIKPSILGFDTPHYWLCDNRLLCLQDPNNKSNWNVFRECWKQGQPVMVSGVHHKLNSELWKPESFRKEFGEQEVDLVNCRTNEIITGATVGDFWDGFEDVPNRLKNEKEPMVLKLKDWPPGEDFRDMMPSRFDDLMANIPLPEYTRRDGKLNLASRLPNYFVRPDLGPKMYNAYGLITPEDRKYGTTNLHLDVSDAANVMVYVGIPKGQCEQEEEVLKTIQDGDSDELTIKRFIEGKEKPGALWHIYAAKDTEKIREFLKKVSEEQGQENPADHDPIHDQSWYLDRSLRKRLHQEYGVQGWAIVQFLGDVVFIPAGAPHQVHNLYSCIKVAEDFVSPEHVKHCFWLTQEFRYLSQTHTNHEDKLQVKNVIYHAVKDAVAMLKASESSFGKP
Nature of the series: Western blot KDM3A degradation in SW480 cells. Conditions: SW480 cells, 16 hours. Format: cell-based. The method, boiled down:
as §1

In series [3] the test system is Wnt target genes in HCP-1 cells. Briefly: RT-qPCR of Wnt target gene expression in HCP-1. Format: cell-based, human. The method, boiled down:
(§2)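 Cells in 6-well plates exposed to test compound for 16 h. Total RNA extracted; 1 μg reverse-transcribed with M-MuLV and random hexamers. SYBR Green qPCR for the named genes, quantified by 2ΔΔct against tubulin. Mean ± SD; unpaired two-tailed Student's t-test.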
In general terms: In qPCR the cycle at which signal appears reflects the starting amount.

Series [4] relates to CRL-1790 cells. Briefly: CCK-8 based toxicity assay. Format: cell-based, human. The method, boiled down: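 Non-malignant human colon epithelial CRL-1790 cells grown in EMEM with 10% FBS and 1% pen–strep at 37 °C and 5% CO2. Seeded at 3 × 10^3 cells/well in 96-well plates, then exposed to test compound. Viability read by CCK-8 at 48 h as OD 450 nm. TD50 derived from the dose–response.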
(In general: Formazan colour is commonly taken as a measure of viable cells.)

Series [5] deals with KDM4 family proteins (KDM4A, KDM4B and KDM4C). Briefly: Western blot KDM4 family proteins in SW480 cells. Format: cell-based, human. The method, boiled down: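 Lysates from compound-treated SW480 cells normalised for total protein and resolved by SDS-PAGE. Semi-dry transfer to PVDF, 1 h block in 5% milk. Overnight incubation at 4 °C with anti-KDM4A, -KDM4B or -KDM4C antibody in 1% milk, secondary 1 h at RT, TBST washes, α-tubulin as loading control.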

The test system of series [6] is HCP-1 cells. Briefly: Clonogenic assay HCP-1. Format: cell-based, human. The settings on record: HCP-1, 2 weeks. The method, boiled down: (§3)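 Cells kept in DMEM with 10% FBS and 1% pen–strep, seeded at 500 cells/well and dosed with test compound once attached. Medium refreshed every 3 days for 2 weeks. Colonies stained with 0.5% crystal violet and photographed. ED50 obtained by image analysis.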

Series [7] has as its system Wnt target genes in SW480 cells. Briefly: RT-qPCR of Wnt target gene expression in SW480. Format: cell-based, human. The method, boiled down: as §2
Series [8] relates to ALDH^high-HCP-1 CSCs. Nature of the series: Tumor sphere formation assay HCP-1. The settings on record: 2 weeks. Format: cell-based, human. The method, boiled down:
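Trypsinised cells passed through a 40 μm strainer and stained with ALDEFLUOR. ALDHHigh cells sorted by FACS, with DEAB-treated cells as gating control. Plated at 1000 cells/well on ultra-low attachment in serum-free MEBM containing 2% B27, 20 ng mL−1 EGF, 10 ng mL−1 FGF, 1 ng mL−1 hydrocortisone, 5 μg mL−1 insulin and 100 μM β-mercaptoethanol. Dosed 1 h after plating; medium renewed at 1 week. Spheres >40 μm counted at 2 weeks for ED50.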

Series [9] relates to SW480 cells. Nature of the series: Clonogenic assay SW480. Format: cell-based, human. The settings on record: SW480, 2 weeks. The method, boiled down:
as §3

A short description of series [10]: Hepatic metabolism S9 fraction incubation, rat. Conditions: 0.1 μM, plus glutathione, UDPGA, PAPS, 37 °C.
Series [11] is described as follows: Hepatic metabolism S9 fraction incubation, human. The settings on record: 0.1 μM, plus glutathione, UDPGA, PAPS, 37 °C.
For series [12], the system named is 293T cells expressing a TCF-responsive luciferase reporter (293T-TCF-Luc). Briefly: Wnt luciferase reporter assay. Format: cell-based. Conditions: Homo sapiens, HEK-293T, 16 h, read-out: IC50 (293T-TCF-Luc). The method, boiled down: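 293T cells stably transduced with a lentiviral TCF/LEF–luciferase reporter and selected in puromycin ([…], 4 days). Seeded at 100 000 cells/well and dosed with test compound on attachment. Wnt signalling stimulated with 20 mM LiCl 4 h later. Lysates taken at 16 h; Bright-Glo luminescence normalised to total protein.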

Series [13] concerns CSC growth. The settings on record: most cell-based assays ref 16,17; cited from earlier work.

Sequence of KDM3B (Q7LBC6 whole entry): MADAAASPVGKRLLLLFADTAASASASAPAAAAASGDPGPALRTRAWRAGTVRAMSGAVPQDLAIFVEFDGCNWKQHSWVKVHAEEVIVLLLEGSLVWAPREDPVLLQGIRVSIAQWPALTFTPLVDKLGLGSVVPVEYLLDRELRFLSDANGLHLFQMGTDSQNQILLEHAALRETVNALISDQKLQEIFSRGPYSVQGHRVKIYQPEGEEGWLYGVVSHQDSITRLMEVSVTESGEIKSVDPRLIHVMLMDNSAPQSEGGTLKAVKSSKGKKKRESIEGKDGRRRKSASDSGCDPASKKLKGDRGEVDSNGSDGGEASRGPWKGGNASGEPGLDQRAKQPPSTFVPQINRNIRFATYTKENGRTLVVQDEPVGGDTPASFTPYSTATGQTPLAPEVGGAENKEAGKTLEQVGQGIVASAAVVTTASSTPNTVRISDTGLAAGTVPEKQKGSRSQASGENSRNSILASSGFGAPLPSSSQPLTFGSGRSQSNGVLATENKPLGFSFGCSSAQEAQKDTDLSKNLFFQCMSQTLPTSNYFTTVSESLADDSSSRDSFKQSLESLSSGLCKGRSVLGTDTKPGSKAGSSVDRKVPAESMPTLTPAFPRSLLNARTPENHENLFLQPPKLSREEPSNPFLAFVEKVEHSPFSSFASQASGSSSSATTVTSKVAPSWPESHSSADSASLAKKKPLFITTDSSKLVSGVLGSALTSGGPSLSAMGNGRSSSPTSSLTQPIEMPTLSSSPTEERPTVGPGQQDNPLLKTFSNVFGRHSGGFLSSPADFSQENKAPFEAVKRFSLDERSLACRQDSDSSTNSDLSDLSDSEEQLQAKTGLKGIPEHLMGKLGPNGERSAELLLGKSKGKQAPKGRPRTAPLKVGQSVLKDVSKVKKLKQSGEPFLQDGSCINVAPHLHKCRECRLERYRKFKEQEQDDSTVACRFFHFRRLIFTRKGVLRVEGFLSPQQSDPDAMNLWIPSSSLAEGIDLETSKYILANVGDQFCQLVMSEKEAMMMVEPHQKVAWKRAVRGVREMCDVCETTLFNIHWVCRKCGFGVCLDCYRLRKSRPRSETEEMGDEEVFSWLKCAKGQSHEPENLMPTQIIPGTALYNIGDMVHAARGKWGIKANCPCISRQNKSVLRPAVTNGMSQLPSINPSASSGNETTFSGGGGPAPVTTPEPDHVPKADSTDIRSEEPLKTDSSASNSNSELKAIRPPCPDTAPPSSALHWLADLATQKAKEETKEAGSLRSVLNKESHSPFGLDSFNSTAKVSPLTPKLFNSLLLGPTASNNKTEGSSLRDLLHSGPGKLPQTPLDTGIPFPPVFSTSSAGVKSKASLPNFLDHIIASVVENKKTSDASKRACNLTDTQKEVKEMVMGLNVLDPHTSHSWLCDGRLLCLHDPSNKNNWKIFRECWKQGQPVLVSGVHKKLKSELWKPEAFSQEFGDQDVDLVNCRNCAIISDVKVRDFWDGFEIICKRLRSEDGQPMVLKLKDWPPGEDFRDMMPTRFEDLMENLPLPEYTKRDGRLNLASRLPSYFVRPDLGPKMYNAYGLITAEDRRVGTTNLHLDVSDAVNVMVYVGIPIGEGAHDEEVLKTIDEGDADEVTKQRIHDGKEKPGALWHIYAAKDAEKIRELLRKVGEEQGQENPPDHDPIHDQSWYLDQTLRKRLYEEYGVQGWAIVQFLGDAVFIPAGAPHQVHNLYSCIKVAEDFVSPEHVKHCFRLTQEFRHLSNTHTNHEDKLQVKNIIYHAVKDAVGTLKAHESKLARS

Consider `O=C1CCC(N2C(=O)c3cccc(NCCOCCOCCOCCNC(=O)c4ccc(O)c5ncccc45)c3C2=O)C(=O)N1` (stereo not drawn) [Compound 3, N-(2-(2-(2-(2-((2-(2,6-Dioxopiperidin-3-yl)-1,3-dioxoisoindolin-4-yl)amino)ethoxy)ethoxy)ethoxy)ethyl)-8-hydroxyquinoline-5-carboxamide], for which the “KDM3B degradation (western blot)” value in series [1] is “little effect in degrading KDM3A and KDM3B”. Besides, the “KDM3A degradation (western blot)” value in series [2] is “little effect in degrading KDM3A and KDM3B”.

Regarding `O=C1CCC(N2C(=O)c3cccc(NCCOCCOCCOCCOCCOCCNC(=O)c4ccc(O)c5ncccc45)c3C2=O)C(=O)N1` (stereo not drawn) [Compound 5, N-(17-((2-(2,6-Dioxopiperidin-3-yl)-1,3-dioxoisoindolin-4-yl)amino)-3,6,9,12,15-pentaoxaheptadecyl)-8-hydroxyquinoline-5-carboxamide], the “KDM3B degradation (western blot)” value in [1] was “little effect in degrading KDM3A and KDM3B”. For the same compound, in series [2], the “KDM3A degradation (western blot)” value is “little effect in degrading KDM3A and KDM3B”.

With `O=C1CCC(N2C(=O)c3cccc(NCCOCCOCCOCCOCCOCCOCCNC(=O)c4ccc(O)c5ncccc45)c3C2=O)C(=O)N1` (stereo not drawn) [Compound 6, N-(20-((2-(2,6-Dioxopiperidin-3-yl)-1,3-dioxoisoindolin-4-yl)amino)-3,6,9,12,15,18-hexaoxaicosyl)-8-hydroxyquinoline-5-carboxamide], the “suppression of Wnt target gene expression (AXIN2, DKK1, CCND1)” value in [3] (HCP-1, 50 μM, 16-hour treatment, in most cases) is recorded as no less than 50%; in [7] (SW480, 50 μM, 16-hour treatment, in most cases), no less than 50%. For the same compound, the “expression of colorectal CSC signature genes (ASCL2, RNF43, ZNRF3, LGR5)” value in series [3] (HCP-1, 16 hours) is given as “strongly inhibited”; in series [7] (SW480, 16 hours), “strongly inhibited”. The “cell growth of CRL-1790” value in [4] (60 μM, two-day treatment) is “not dramatically affected”. Also, in series [4] (CCK8 assay, 48 h post drug treatment), the “TD50 CRL-1790” value came out at 400.3 µM. In series [5], the “effect on KDM4 family proteins” value is “not dramatically affected”. The “KDM3B degradation (western blot)” value in series [1] was “limited ability to degrade KDM3A and KDM3B”. Further, the colony formation entry in series [6] and in series [9] was “potently inhibited the colony formation” throughout. For the same compound, the “ED50 HCP-1 (tumor sphere formation)” value in series [8] is 0.51 µM. Also, the “KDM3A degradation (western blot)” value in [2] is “limited ability to degrade KDM3A and KDM3B”.

On to `O=C(O)Cc1ccccc1Nc1c(Cl)cccc1Cl` [Diclofenac, reference compound], for which, in [10], the “CLint Rat (liver, S9)” value was 6.8 µL/min/mg. For the same compound, the “CLint Human (liver, S9)” value in series [11] was 37.5 µL/min/mg.

Usually IC50 stands for the concentration needed to halve the response being measured. As to `O=C(O)c1ccc(O)c2ncccc12` [IOX1, 8-Hydroxyquinoline-5-carboxylic acid, reference compound], in series [12], the IC50 is 48.6 µM. In addition, the “effective concentrations for suppressing CSC growth” value in [13] is 20 to 50 µM. The “KDM3B degradation (western blot)” value in series [1] is “did not induce KDM3A and KDM3B degradation”. Also, the “ED50 HCP-1 (tumor sphere formation)” value in series [8] stood at 10.1 µM. In addition, the “KDM3A degradation (western blot)” value in series [2] was “did not induce KDM3A and KDM3B degradation”.

For orientation: half-life means the time in which the quantity being followed falls by half. For the compound `CC(C)NCC(O)COc1cccc2ccccc12` (stereo not drawn) [Propranolol, reference compound], the half-life at 0.1 μM in series [11] (human, s9, t 1/2 Human (liver, S9)) was greater than 2 h.
